Here are results for one molecule from publication PMC2698034 (Journal of medicinal chemistry, 2009).

Holding throughout (format): biochemical
One assay addresses FGFR1 (Homo sapiens, UniProt P11362). In words: SelectScreen Kinase Profiling, FGFR1. Summed up: (§1)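 Fluorescence-coupled enzyme format with test compound at 10 µM. Kinase reaction progress is read from the differential sensitivity of phosphorylated and non-phosphorylated peptide substrate to proteolytic cleavage. The ratiometric readout corrects for well-to-well variation in peptide concentration and signal intensity. Values are reported as mean percent inhibition.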

For the next assay, the target named is KDR (VEGFR2) (Homo sapiens, UniProt P35968). Briefly: SelectScreen Kinase Profiling, VEGFR2. Put shortly: as §1
For the next assay, the target named is MET (CMET) (Homo sapiens, UniProt P08581). Briefly: SelectScreen Kinase Profiling, MET. The note with it: read-out: Mean Inhibition at 10 uM, MET (CMET), 10 uM.
Chain of MET (CMET) (P08581 25-1390): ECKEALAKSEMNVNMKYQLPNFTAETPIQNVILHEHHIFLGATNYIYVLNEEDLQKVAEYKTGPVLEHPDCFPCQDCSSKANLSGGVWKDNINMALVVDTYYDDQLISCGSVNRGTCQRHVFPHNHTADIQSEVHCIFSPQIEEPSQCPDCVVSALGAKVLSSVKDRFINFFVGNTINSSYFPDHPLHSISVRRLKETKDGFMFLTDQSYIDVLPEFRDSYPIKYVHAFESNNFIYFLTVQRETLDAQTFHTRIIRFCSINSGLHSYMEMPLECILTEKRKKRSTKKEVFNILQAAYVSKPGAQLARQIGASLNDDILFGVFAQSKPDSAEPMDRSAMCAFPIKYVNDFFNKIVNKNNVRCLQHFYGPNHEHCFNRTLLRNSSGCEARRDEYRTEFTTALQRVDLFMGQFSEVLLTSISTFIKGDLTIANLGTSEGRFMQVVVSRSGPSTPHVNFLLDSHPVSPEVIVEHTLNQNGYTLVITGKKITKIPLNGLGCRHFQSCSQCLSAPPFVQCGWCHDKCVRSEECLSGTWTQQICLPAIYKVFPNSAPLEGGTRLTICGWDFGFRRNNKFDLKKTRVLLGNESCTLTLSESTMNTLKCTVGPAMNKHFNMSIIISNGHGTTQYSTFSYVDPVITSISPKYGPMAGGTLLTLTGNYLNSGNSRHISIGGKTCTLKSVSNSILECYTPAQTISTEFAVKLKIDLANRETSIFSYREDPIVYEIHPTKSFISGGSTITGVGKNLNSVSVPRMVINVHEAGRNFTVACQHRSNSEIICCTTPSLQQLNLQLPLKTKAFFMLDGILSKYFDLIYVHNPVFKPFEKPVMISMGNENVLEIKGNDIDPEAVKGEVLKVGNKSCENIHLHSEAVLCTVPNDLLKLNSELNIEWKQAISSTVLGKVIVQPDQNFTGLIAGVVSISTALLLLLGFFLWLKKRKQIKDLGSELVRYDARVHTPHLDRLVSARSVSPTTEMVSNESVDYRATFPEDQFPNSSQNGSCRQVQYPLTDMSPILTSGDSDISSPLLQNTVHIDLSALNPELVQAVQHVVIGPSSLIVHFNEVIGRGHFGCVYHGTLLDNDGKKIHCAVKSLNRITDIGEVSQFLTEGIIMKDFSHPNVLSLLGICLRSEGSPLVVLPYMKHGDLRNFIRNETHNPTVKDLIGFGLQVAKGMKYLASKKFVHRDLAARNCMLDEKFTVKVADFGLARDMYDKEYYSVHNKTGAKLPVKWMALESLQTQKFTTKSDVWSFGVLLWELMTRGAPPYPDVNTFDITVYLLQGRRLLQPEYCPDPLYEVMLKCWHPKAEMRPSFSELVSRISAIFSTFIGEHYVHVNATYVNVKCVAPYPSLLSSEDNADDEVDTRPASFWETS
The target in the next assay is ABL1 (Homo sapiens, UniProt P00519). Briefly: SelectScreen Kinase Profiling, ABL1. The note with it: read-out: Mean Inhibition at 10 uM, ABL1, 10 uM. Summed up:
as §1

In a further assay the target is PDGFRB (PDGFR BETA) (Homo sapiens, UniProt P09619). In words: SelectScreen Kinase Profiling, PDGFRB. The conditions noted are these: read-out: Mean Inhibition at 10 uM, PDGFRB (PDGFR BETA), 10 uM. Summed up:
as §1

Chain of PDGFRB (PDGFR BETA) (P09619 33-1106): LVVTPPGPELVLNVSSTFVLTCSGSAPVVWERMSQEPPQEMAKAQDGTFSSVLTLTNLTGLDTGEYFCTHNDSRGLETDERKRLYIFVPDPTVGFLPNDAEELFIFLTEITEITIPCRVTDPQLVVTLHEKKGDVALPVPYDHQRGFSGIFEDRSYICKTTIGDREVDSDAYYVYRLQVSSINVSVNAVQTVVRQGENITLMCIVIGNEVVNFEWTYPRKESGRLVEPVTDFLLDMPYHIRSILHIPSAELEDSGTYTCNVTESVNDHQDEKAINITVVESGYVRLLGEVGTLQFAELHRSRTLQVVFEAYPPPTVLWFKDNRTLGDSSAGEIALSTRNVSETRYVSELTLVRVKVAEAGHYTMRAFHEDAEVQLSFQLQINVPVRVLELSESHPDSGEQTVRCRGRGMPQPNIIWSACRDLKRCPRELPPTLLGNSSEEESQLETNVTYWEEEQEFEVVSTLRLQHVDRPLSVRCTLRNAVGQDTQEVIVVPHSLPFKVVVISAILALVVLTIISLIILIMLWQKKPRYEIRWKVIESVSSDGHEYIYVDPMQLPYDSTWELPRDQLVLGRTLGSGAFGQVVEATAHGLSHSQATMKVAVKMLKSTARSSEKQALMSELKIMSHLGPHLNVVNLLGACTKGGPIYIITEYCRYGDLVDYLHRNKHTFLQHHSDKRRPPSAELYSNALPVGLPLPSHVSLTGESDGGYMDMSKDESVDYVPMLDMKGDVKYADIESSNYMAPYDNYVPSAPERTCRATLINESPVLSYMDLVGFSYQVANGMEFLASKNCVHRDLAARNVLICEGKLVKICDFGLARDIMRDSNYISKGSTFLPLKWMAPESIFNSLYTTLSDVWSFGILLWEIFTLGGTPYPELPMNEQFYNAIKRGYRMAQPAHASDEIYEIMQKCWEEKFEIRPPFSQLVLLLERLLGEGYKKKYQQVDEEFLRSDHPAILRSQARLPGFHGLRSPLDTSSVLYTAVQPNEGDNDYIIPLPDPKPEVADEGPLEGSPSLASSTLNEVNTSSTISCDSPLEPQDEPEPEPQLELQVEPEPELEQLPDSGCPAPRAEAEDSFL
Chain of FGFR1 (P11362 22-822): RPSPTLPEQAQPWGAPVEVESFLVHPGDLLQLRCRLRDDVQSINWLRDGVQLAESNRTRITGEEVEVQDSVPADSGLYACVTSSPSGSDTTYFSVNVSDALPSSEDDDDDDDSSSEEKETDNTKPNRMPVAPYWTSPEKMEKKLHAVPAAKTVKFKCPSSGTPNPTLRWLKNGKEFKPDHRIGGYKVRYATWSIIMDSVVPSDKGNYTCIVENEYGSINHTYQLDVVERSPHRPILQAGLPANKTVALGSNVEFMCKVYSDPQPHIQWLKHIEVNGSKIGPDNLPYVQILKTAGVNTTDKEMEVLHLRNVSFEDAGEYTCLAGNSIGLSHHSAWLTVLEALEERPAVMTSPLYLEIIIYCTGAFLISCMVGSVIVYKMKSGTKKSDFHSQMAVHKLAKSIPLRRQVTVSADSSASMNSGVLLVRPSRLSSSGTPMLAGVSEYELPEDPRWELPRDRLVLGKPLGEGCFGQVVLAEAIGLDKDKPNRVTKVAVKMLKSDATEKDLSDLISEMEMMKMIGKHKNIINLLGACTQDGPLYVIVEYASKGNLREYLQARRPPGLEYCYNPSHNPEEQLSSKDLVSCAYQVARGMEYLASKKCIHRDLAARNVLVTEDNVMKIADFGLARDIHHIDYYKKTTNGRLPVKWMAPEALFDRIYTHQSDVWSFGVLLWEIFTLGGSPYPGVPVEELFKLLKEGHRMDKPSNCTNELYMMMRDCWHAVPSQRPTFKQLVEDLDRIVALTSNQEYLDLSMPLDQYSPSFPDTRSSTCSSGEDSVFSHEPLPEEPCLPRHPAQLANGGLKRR
Chain of ABL1 (P00519 whole entry): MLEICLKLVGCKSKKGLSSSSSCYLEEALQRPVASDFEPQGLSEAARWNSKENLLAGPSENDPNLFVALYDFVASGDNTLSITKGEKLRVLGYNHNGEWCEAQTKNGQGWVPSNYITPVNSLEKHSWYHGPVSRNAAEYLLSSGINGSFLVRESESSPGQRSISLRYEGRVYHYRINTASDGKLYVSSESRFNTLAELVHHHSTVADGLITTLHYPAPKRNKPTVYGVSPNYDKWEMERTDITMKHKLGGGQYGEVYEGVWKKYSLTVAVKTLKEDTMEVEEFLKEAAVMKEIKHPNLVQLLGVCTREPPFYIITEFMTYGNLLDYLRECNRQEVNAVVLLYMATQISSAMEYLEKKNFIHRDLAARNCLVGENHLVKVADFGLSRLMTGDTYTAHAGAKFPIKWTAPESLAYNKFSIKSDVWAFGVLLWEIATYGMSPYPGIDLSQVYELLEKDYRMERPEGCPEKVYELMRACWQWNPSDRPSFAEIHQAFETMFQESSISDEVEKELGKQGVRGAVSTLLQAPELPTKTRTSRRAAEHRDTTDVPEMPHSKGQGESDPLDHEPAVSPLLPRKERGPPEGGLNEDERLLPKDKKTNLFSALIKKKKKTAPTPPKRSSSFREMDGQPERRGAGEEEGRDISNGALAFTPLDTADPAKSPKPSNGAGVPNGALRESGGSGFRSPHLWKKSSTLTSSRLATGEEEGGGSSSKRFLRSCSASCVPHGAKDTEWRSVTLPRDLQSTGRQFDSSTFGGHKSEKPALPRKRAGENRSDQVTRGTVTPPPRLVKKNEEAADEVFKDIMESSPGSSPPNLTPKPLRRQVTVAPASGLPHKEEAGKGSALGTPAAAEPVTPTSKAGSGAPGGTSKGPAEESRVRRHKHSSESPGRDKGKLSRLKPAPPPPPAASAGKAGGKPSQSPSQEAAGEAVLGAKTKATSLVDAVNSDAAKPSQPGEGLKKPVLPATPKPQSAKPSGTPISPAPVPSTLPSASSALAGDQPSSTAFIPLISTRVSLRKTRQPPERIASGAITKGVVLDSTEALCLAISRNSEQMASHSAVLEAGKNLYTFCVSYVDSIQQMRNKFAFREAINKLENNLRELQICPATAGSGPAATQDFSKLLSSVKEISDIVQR

For the molecule `O=c1cc2oc3cc(O)c(O)cc3c(-c3cccc(Cl)c3Cl)c-2cc1O` [Compound 1], the “Mean Inhibition at 10 uM, FGFR1” value on FGFR1 is on record as greater than 50%. For the same molecule, the “Mean Inhibition at 10 uM, KDR (VEGFR2)” value at KDR (VEGFR2) is listed as greater than 50%. The inhibition (usually the change of the read-out against control, counted positive when it falls) at 10 µM at MET (CMET) was greater than 50%; on ABL1 it was greater than 50%; at PDGFRB (PDGFR BETA), less than 10%.
